Measurements taken from ChEMBL document CHEMBL5303300, “EUbOPEN Chemogenomics Library - Multiplex” (2023).
Several values for one entry are separate records, joined by “and”; a condition that tells them apart may be missing. Identical values can stand only once.

Tested on: HEK-293T
Test: Multiplex assay against HEK293T
Type: toxicity, cell-based
Conditions: human, number of replicates 2
Outline: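 Hoechst33342, BioTracker Green Microtubule Cytoskeleton Dye, MitoTracker Red and Annexin V Alexa Fluor 680 were added to live cells at seeding, and imaging on a CQ1 microscope at 37°C and 5% CO2 followed compound addition. Gating by CellPathfinder machine learning separated cells into Hoechst high-intensity objects or normal cells, then normal cells into healthy, pyknosed or fragmented nuclei, then pyknosed cells into mitotic or apoptotic. Per cents of healthy-nucleus cells are reported for the tubulin, mitochondrial-mass and membrane-permeability phenotypes.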

[1] = 12 h, 1 µM, compound concentration 1 uM
[2] = 12 h, 10 µM, compound concentration 10 uM
[3] = 24 h, 1 µM, compound concentration 1 uM
[4] = 24 h, 10 µM, compound concentration 10 uM
[5] = 48 h, 1 µM, compound concentration 1 uM
[6] = 48 h, 10 µM, compound concentration 10 uM

CC(C)NC(=O)[C@H]1CCC[C@H]1Nc1nc(Nc2ccc(C(=O)N(C)C3CCN(C)CC3)cc2)ncc1Cl
Population Apoptotic (%) [1]: 64% and 57% | Population Fragmented Nuclei (%) [1]: 3% and 1% | Population Healthy Nuclei (%) [1]: 79% and 87% | Population Hoechst High Intensity Objects (%) [1]: 7% and 8% | Population Membrane Permeable-Phenotype (%) [1]: 4% and 2% | Population Mitochondria Different-Phenotype (%) [1]: 17% and 15% | Population Mitotic Cells (%) [1]: 35% and 42% | Population Normal (%) [1]: 92% and 91% | Population Pyknosed Nuclei (%) [1]: 16% and 10% | Population Tubulin-Different-Phenotype (%) [1]: 60% and 58% | Total Cell Count [1]: 568 and 503 | Population Apoptotic (%) [2]: 47% and 56% | Population Fragmented Nuclei (%) [2]: 3% and 2% | Population Healthy Nuclei (%) [2]: 87% and 86% | Population Hoechst High Intensity Objects (%) [2]: 8% and 7% | Population Membrane Permeable-Phenotype (%) [2]: 4% | Population Mitochondria Different-Phenotype (%) [2]: 29% and 30% | Population Mitotic Cells (%) [2]: 52% and 43% | Population Normal (%) [2]: 91% and 92% | Population Pyknosed Nuclei (%) [2]: 9% and 10% | Population Tubulin-Different-Phenotype (%) [2]: 88% and 87% | Total Cell Count [2]: 520 and 480 | Population Apoptotic (%) [3]: 64% and 61% | Population Fragmented Nuclei (%) [3]: 5% and 6% | Population Healthy Nuclei (%) [3]: 76% and 84% | Population Hoechst High Intensity Objects (%) [3]: 9% and 10% | Population Membrane Permeable-Phenotype (%) [3]: 2% | Population Mitochondria Different-Phenotype (%) [3]: 9% and 5% | Population Mitotic Cells (%) [3]: 35% and 38% | Population Normal (%) [3]: 90% and 89% | Population Pyknosed Nuclei (%) [3]: 17% and 8% | Population Tubulin-Different-Phenotype (%) [3]: 43% and 37% | Total Cell Count [3]: 653 and 524 | Population Apoptotic (%) [4]: 52% and 54% | Population Fragmented Nuclei (%) [4]: 3% and 4% | Population Healthy Nuclei (%) [4]: 85% and 87% | Population Hoechst High Intensity Objects (%) [4]: 6% and 9% | Population Membrane Permeable-Phenotype (%) [4]: 6% and 3% | Population Mitochondria Different-Phenotype (%) [4]: 16% and 18% | Population Mitotic Cells (%) [4]: 47% and 45% | Population Normal (%) [4]: 93% and 90% | Population Pyknosed Nuclei (%) [4]: 11% and 7% | Population Tubulin-Different-Phenotype (%) [4]: 74% and 81% | Total Cell Count [4]: 514 and 516 | Population Apoptotic (%) [5]: 68% and 45% | Population Fragmented Nuclei (%) [5]: 9% and 8% | Population Healthy Nuclei (%) [5]: 84% and 89% | Population Hoechst High Intensity Objects (%) [5]: 9% and 10% | Population Membrane Permeable-Phenotype (%) [5]: 3% and 1% | Population Mitochondria Different-Phenotype (%) [5]: 1% and 2% | Population Mitotic Cells (%) [5]: 31% and 54% | Population Normal (%) [5]: 90% and 89% | Population Pyknosed Nuclei (%) [5]: 5% and 2% | Population Tubulin-Different-Phenotype (%) [5]: 22% and 20% | Total Cell Count [5]: 714 and 606 | Population Apoptotic (%) [6]: 47% and 53% | Population Fragmented Nuclei (%) [6]: 8% and 10% | Population Healthy Nuclei (%) [6]: 84% and 85% | Population Hoechst High Intensity Objects (%) [6]: 10% and 11% | Population Membrane Permeable-Phenotype (%) [6]: 3% and 4% | Population Mitochondria Different-Phenotype (%) [6]: 5% | Population Mitotic Cells (%) [6]: 52% and 46% | Population Normal (%) [6]: 89% and 88% | Population Pyknosed Nuclei (%) [6]: 6% and 4% | Population Tubulin-Different-Phenotype (%) [6]: 67% and 70% | Total Cell Count [6]: 617 and 637
